The values below come from paper PMC4893637 (Theranostics, 2016).

What is called IC50 is the concentration that gives 50% inhibition.

The subject of data set [1] is BALB/c nude mouse LNCaP xenograft. In words: MicroPET in LNCaP xenograft mouse. The class given is in vivo. As to conditions: 68Ga-labeled, i.v. In short, it runs like this:
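Purified 68Ga-labelled test conjugates (50 MBq/nmol) were sterile-filtered and 100 µl injected into the tail vein of BALB/c nude mice bearing LNCaP xenografts under 2% sevoflurane. Two tracers were compared in the same mouse. Blocking used 100-fold excess of unlabelled compound, imaged 2 h post-injection.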

The target in data set [2] is PSMA positive LNCaP cells (Homo sapiens, UniProt Q04609). The data set is described as follows: Internalization assay on LNCaP cells. The class given is cell-based. The settings on record: 30 nM radiolabeled compound, 45 min; 177Lu-labeled, except CIM 99mTc-labeled. Put shortly:
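Poly-L-lysine-coated wells were seeded with 10⁵ LNCaP cells in RPMI (10% FCS, 1% L-glutamine) and held overnight at 37 °C. Cells took up 30 nM radiolabelled test compound in Opti-MEM for 45 min at 37 °C or 4 °C, with 2-PMPA block or DMSO, in triplicate. Surface-bound tracer came off in two 5-min 50 mM glycine pH 2.8 washes and internalized tracer in 0.3 M NaOH lysate. All fractions were gamma-counted against a ligand standard.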

Data set [3] deals with Recombinant human PSMA (rhPSMA) (Homo sapiens, UniProt Q04609). The data set is described as follows: NAALADase assay. The class given is biochemical.

SMILES strings stand for the structures.

Chain of Recombinant human PSMA (rhPSMA) (Q04609 whole entry): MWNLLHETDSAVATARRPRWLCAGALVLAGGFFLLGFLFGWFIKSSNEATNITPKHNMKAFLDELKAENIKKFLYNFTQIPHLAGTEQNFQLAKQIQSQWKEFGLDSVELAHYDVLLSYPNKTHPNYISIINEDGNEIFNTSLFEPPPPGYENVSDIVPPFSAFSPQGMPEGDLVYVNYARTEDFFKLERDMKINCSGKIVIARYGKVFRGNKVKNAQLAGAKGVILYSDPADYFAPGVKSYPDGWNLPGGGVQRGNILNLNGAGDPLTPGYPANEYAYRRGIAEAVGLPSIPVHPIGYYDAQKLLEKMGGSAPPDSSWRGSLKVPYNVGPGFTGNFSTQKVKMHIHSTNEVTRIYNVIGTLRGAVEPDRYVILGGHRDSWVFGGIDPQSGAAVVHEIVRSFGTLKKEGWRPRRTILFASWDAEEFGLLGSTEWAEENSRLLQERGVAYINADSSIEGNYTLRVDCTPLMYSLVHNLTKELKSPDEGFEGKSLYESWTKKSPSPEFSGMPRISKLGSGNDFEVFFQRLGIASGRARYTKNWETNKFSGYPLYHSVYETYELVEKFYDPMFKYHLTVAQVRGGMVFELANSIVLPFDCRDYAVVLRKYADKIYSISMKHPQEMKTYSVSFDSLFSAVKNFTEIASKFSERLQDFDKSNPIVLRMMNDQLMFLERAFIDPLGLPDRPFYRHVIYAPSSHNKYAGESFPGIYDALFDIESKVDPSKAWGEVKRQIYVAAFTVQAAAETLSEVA
Chain of PSMA positive LNCaP cells (Q04609 whole entry): as above

`O=C(O)CC[C@H](NC(=O)N[C@@H](CCCCNC(=O)[C@H](Cc1ccc2ccccc2c1)NC(=O)[C@H]1CC[C@H](CNC(=O)CN2CCN(CC(=O)O)CCN(CC(=O)O)CCN(CC(=O)O)CC2)CC1)C(=O)O)C(=O)O` [DOTA conjugate]: the “Time after which the amount in the tumor begins to decrease” value in data set [1] is on record as “approximately 15 min”. In addition, the “Absolute value of compound inside of the cells (amount internalized)” value in data set [2] is 3.7 ± 4.6%. Also, the IC50 in data set [3] was 800 ± 300 pM.
